Source: PubChem BioAssay (several laboratories)
This is a sample that favours compounds with a hit; in the whole collection about 4.1% have one here.
KCNQ1 pot = potentiators or activators of KCNQ1 channel, primary screen, cell-based, thallium flux, high-throughput; Potassium voltage-gated channel subfamily KQT member 1 (Homo sapiens), P51787; CHO-K1 KCNQ1, thallium flux FluxOR fluorescence; hits give high values; B-score at 10 µM; hit rate 0.35% among 310,000; AID 2648, 2010;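 active means fluorescence ratio B-score, a plate-corrected score, at least three library SD, with initial intensity B-score within 5 SD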
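Medium – assay buffer, equal DMSO in all wells · Material – CHO-K1 cell line with stable KCNQ1 potassium channel expression · Signal – kinetic FluxOR thallium fluorescence, 10-s 1-Hz baseline, 110-s post-stimulus read · Compound – single concentration per compound, DMSO matched to controls · Schedule – 37 °C overnight plating, 90-min dark dye load, 20-min compound pretreatment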
KCNK3 inh = human KCNK3 channel inhibitors, primary screen, CHO cells, FluxOR thallium flux, B-score. Potassium channel subfamily K member 3 (Homo sapiens), O14649. FluxOR fluorescence; hits give low values. B-score at 10 µM. hit rate 0.84% among 340,000;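 active means B-score under library mean minus 4 SD, starting fluorescence ratio at most library mean plus 5 SD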;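 further: more negative B-score means stronger inhibition of thallium flux through KCNK3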
hERG protect = hERG rescue from dofetilide block, primary screen, cell-based, CHO-hERG, FluxOR thallium flux, dofetilide IC70; Voltage-gated inwardly rectifying potassium channel KCNH2 (Homo sapiens), Q12809; dofetilide IC70 present; activation (rescue from dofetilide block), less the hit threshold, % at 10 µM; hit rate 0.51% among 310,000;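 active means activation above the mean of controls blocked by dofetilide plus 5 SD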;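 further: thallium influx through hERG after potassium depolarization seen as dye fluorescence rise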
Target sequence (Q12809 whole entry, looked up): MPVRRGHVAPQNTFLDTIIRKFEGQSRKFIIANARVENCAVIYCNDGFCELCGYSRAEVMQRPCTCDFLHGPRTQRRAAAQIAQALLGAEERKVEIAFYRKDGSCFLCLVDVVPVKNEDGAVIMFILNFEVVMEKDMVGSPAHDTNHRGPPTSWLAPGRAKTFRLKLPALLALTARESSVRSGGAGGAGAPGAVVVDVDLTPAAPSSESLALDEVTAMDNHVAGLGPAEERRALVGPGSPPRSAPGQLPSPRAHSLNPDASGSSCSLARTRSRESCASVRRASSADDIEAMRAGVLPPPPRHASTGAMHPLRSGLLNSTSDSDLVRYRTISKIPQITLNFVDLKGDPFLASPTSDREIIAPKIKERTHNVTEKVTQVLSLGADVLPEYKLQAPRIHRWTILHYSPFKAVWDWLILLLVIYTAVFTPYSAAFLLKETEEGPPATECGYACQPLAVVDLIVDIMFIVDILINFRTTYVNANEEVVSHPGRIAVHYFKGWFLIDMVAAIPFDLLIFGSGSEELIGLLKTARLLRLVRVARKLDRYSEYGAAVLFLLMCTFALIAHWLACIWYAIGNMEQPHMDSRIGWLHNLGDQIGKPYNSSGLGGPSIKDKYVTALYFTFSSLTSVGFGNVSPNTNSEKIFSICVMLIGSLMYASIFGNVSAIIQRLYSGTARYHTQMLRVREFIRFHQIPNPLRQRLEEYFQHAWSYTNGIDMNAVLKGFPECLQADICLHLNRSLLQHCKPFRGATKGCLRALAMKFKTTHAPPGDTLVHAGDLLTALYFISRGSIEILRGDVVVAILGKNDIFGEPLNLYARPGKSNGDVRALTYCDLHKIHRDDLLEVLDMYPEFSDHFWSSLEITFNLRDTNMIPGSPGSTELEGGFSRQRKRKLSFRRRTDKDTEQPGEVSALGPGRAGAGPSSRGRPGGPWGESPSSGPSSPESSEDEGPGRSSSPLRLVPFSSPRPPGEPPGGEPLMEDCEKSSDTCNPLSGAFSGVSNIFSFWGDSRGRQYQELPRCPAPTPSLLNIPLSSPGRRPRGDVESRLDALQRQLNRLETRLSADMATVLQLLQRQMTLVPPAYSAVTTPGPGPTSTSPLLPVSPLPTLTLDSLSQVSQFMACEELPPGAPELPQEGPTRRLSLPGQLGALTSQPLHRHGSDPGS
KCNQ1 block = inhibitors of human KCNQ1 channel, primary screen, cell-based, thallium flux, high-throughput. Potassium voltage-gated channel subfamily KQT member 1 (Homo sapiens), P51787. CHO-K1 KCNQ1, FluxOR thallium flux fluorescence; hits give high values. B-score at 10 µM. hit rate 1.3% among 310,000. AID 2642, 2010;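 active means compounds whose thallium flux B-score, printed positive for inhibition, exceeds three library SD while starting fluorescence stays within three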;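 further: channel opened by potassium depolarization with thallium stimulus after 20 min compound exposure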
Cl transport mod = KCC2 cotransporter modulators, thallium flux, primary screen, cell-based, HEK293 KCC2, FluoZin-2 fluorescence, MLSMR; hit rate 2.2% among 190,000; B-score of Tl+ flux slope (higher = more flux/activation; lower = inhibition) at 10 µM; KCC2 cells, thallium flux FluoZin-2 fluorescence;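 active means thallium flux slope and its plate-corrected score both differing from the plate sample mean at a set confidence after two filtering rounds, in either direction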;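 further: slope of fluorescence scaled to starting intensity during 10 to 20 s after thallium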
KCNK9 inh = KCNK9 potassium channel inhibitors, primary screen, HEK293 cells, thallium flux | hit rate 1.2% among 310,000 | Potassium channel subfamily K member 9 (Homo sapiens), Q9NPC2 | FluxOR thallium flux fluorescence; hits give low values | AID 488922, 2010 | B-score at 10 µM;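 active means ratio B-score over 3 SD below the library mean, with starting fluorescence within 5 SD of its mean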;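 further: negative B-score means less thallium flux so channel inhibition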
KCNK9 inh conf = KCNK9 potassium channel inhibitors, confirmation, HEK293 cells, thallium flux, duplicate. hit rate 43% among 4,900. AID 492992, 2010. FluxOR thallium flux fluorescence. inhibition, % at 10 µM. shares compounds with KCNK9 inh;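 active means thallium signal inhibited by more than 5 SD of the compound-free buffer control wells, on both duplicate plates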
Kir2-1 spec = mouse Kir2.1 channel inhibition, confirmation, selectivity assay for KCNK9 modulator project, cell-based, HEK293, thallium flux; shares compounds with KCNK9 inh; Kir2.1 cells, FluxOR thallium flux fluorescence; inhibition, % at 10 µM; hit rate 4% among 4,900;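 active means thallium signal drop more than 5 SD beyond the mean of the no-compound control wells, seen in both duplicate plates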;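 further: signal is fluorescence rise after thallium addition divided by baseline fluorescence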
KCNK9 uninduced = thallium flux in non-induced HEK293 cells, confirmation, counter-screen for KCNK9 inhibitor project, cell-based, second counter screen, non-induced KCNK9-HEK293; shares compounds with KCNK9 inh; FluxOR thallium flux; inhibition, % at 10 µM; hit rate 40% among 4,900; AID 492997, 2010;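 active means thallium signal drop beyond 5 SD of the untreated control mean, on both duplicate plates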
Numbers stand for hits; n = inactive; x = no result shown.

SMILES	KCNQ1 pot	KCNK3 inh	hERG protect	KCNQ1 block	Cl transport mod	KCNK9 inh	KCNK9 inh conf	Kir2-1 spec	KCNK9 uninduced
COc1cccc(C(=O)OCCN2CCCCC2)c1	n	n	n	n	n	n	n	n	n
Cc1cccc(Oc2nc(CN3CCOCC3)nc3sc4c(c23)CCCC4)c1	n	n	n	n	n	n	n	n	n
CCOc1ccc(N2CC(C(=O)Nc3ccc4c(c3)OCCO4)CC2=O)cc1 (stereo not drawn)	n	n	n	n	x	n	x	x	x
O=C(Nn1c(C2CCC2)nc2ccccc2c1=O)c1cccs1	n	n	n	n	n	n	x	x	x
CC(=O)N(CCC(Cc1ccccc1)c1ccco1)Cc1ccco1 (stereo not drawn)	n	n	n	n	n	n	x	x	x
COc1cccc(NC(=O)[C@H](CC(C)C)NC(=O)N2CCn3c2nc2ccccc23)c1	n	n	n	n	x	-9.9	n	n	n
c1ccc(C2(c3ccccc3)OCC(Cn3cncn3)O2)cc1 (stereo not drawn)	n	n	n	n	n	n	x	x	x
COC(=O)CSC1=C(C#N)C(c2ccsc2)CC(=O)N1 (stereo not drawn)	n	n	n	n	n	n	x	x	x
Cc1cccc(C(=O)c2cn[nH]c2-c2ccc(C)cc2O)c1	n	n	n	n	x	n	x	x	x
COc1cccc(CNC(=O)C(Cc2ccccc2)n2cccc2)c1 (stereo not drawn)	n	n	n	n	n	n	n	n	n
Cc1cc(C)c(C)c(S(=O)(=O)N2CCN(c3ccccn3)CC2)c1C	n	n	n	n	x	n	x	x	x
COc1cc2c(cc1OC)-c1nnc(-c3ccco3)n1C1(CCCC1)C2	n	n	n	n	n	-13	46%	n	28%
COc1ccc(/C=N/Nc2cc(N3CCCC3)nc(N3CCCC3)n2)cc1	n	n	n	8	n	n	n	n	n
Cc1ccc(CN2CC(C(=O)Nc3ccc(C)cn3)CC2=O)cc1 (stereo not drawn)	n	n	n	n	x	n	x	x	x
CSCCNC(=O)c1cccc(Cl)c1	n	n	n	n	n	n	x	x	x
C=CCNc1nc(Nc2ccc([N+](=O)[O-])cc2)nc(OC)n1	n	n	n	n	n	n	x	x	x
COc1ccc(S(=O)(=O)Oc2ccc(C(=S)N3CCOCC3)cc2OC)cc1	n	n	n	n	x	n	x	x	x
O=C1CCCC(=O)C1Sc1ccc(Cl)cc1	n	n	n	n	n	n	x	x	x
CCOC(=O)Cn1c(=NC(=O)CSC(C)=O)sc2cc(F)ccc21	n	n	n	n	n	-8.6	63.0%	n	33.0%
COc1ccccc1NS(=O)(=O)c1cc(NC(=O)c2ccc(Cl)nc2)ccc1N1CCCC1	x	n	x	x	x	x	x	x	x
CCOC(=O)[C@@H]1[C@H]2COc3ccc(Br)cc3[C@H]2N2C(=O)N(c3cccc(Cl)c3)C(=O)[C@]12C	n	n	n	n	x	-11	73%	n	28%
NS(=O)(=O)c1ccc(CCNC(=O)c2ccc3c(c2)N(Cc2ccccc2)CCS3)cc1	n	n	n	n	x	n	x	x	x
CC(C1CCN(Cc2nc(C3CC3)no2)CC1)N1CCOCC1 (stereo not drawn)	n	n	n	n	n	n	x	x	x
Cc1ccc(C)c(N2C(=O)CC(Cc3ccc(Br)cc3)C2=O)c1 (stereo not drawn)	n	n	n	n	x	n	x	x	x
